{"source": "paper PMC7881365", "about": "(Xenobiotica; the fate of foreign compounds in biological …, 2020)", "key": {"[1]": {"tested_on": "Hela and SH-SY5Y cells", "details": "ref Fatokun et al. (2013; 2014); cited from earlier work"}, "[2]": {"biological_target": "T1, CYP1A2 (Homo sapiens, UniProt P05177)", "T1 sequence (P05177 1-516)": "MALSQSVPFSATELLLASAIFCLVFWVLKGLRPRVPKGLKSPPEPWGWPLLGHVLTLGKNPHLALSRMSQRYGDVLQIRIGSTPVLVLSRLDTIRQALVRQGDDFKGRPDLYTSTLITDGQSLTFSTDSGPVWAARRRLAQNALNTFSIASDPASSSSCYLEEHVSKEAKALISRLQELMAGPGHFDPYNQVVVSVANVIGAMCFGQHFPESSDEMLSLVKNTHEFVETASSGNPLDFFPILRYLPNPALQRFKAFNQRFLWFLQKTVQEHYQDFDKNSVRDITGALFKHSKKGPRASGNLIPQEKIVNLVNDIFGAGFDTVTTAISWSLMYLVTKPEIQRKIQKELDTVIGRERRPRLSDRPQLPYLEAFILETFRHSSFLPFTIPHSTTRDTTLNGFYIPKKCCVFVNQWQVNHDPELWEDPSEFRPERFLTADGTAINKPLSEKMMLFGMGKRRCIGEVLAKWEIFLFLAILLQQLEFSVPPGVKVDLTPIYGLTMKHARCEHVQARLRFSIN", "format": "in vitro ADME", "details": "peak intensities"}, "[3]": {"biological_target": "T2, CYP1A1 (Homo sapiens, UniProt P04798)", "T2 sequence (P04798 1-512)": "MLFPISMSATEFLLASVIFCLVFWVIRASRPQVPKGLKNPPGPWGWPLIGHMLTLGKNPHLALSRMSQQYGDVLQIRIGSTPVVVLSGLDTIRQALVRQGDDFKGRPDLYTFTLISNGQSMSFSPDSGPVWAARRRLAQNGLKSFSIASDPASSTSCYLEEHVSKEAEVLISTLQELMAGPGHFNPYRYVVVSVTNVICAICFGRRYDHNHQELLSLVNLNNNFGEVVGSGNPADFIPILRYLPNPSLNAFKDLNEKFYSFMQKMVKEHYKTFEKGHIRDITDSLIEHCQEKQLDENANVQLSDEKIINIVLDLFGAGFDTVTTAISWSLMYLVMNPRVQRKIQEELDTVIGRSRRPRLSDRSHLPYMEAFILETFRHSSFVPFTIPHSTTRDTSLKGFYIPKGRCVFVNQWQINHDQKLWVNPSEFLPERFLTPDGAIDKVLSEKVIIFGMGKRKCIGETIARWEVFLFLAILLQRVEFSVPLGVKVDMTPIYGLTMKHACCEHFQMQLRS", "format": "in vitro ADME", "details": "peak intensities", "outline": "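Reconstituted system: purified E. coli-expressed CYP1A1 (50 pmol), NADPH-P450 reductase (100 pmol), DLPC (50 µg), no b5. Incubated with 60 µM methoxyflavone test compound at 37 °C for 20 min after 1 min preincubation, started with NADPH-generating system (0.5 mM NADP+, 5 mM glucose 6-phosphate, 0.5 unit/mL dehydrogenase). Quenched with ice-cold CH3CN and centrifuged. LC-MS/MS positive ESI; product as peak intensity, two or three determinations.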"}, "[4]": {"biological_target": "T3, CYP2B6 (Homo sapiens, UniProt P20813)", "T3 sequence (P20813 1-491)": "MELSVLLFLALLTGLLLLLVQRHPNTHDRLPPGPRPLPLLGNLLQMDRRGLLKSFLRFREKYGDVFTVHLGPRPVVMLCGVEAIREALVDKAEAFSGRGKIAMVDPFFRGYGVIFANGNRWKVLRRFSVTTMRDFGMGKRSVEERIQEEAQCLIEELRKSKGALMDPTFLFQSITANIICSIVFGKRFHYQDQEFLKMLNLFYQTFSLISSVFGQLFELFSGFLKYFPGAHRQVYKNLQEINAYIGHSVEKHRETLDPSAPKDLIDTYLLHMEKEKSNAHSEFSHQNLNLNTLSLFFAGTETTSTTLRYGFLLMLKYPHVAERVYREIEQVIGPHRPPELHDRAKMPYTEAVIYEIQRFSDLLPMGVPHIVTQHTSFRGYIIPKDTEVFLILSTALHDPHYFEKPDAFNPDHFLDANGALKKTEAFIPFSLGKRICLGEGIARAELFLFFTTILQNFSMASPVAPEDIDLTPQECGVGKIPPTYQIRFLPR", "format": "in vitro ADME", "details": "peak intensities", "outline": "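E. coli membranes co-expressing CYP2B6 and NADPH-P450 reductase (50 pmol P450) incubated with 60 µM methoxyflavone test compound at 37 °C for 20 min. Reaction started after 1 min preincubation with NADPH-generating system (0.5 mM NADP+, 5 mM glucose 6-phosphate, 0.5 unit/mL glucose 6-phosphate dehydrogenase). Stopped with ice-cold CH3CN, then centrifuged. Supernatant analysed by LC-MS/MS (positive ESI); products reported as peak intensities, from two or three determinations.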"}, "[5]": {"biological_target": "T4, CYP1B1.1 (Homo sapiens, UniProt Q16678)", "T4 sequence (Q16678 1-543)": "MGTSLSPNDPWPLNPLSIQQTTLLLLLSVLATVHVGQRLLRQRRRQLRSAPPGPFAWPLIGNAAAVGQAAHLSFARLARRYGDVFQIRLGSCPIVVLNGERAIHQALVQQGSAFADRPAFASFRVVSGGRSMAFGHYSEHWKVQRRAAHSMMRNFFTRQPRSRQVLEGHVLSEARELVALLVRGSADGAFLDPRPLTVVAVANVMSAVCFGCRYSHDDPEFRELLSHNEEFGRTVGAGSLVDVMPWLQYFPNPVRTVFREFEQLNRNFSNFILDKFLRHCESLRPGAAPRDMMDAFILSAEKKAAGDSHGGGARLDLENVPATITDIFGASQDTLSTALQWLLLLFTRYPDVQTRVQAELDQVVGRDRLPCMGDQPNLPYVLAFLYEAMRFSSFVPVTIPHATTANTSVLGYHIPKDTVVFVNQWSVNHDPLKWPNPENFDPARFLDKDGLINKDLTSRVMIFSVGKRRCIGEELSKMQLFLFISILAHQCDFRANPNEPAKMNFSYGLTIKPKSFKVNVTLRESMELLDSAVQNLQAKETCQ", "format": "in vitro ADME", "details": "peak intensities"}, "[6]": {"biological_target": "T5, CYP1B1.3 (Homo sapiens, UniProt Q16678)", "T5 sequence (Q16678 1-543)": "T4 sequence (Q16678 1-543)", "format": "in vitro ADME", "details": "peak intensities"}}, "data": [{"smiles": "COc1ccc(-c2cc(=O)c3ccccc3o2)cc1", "note": "[4′MeF, 4′-methoxyflavone]", "values": [{"measurement": "prevention of decreases in cell viability caused by N-methyl-N′-nitro-N-nitrosoguanine", "setting": "[1]", "result": "effectively prevent decreases in cell viability"}]}, {"smiles": "COc1ccccc1-c1cc(=O)c2ccccc2o1", "note": "[2′MeF, 2′-methoxyflavone]", "values": [{"measurement": "formation of 2′Me255a (m/z 255 product)", "setting": "[2]", "result": "very low levels"}, {"measurement": "formation of 2′Me255a (m/z 255 product)", "setting": "[3]", "result": "very low levels"}, {"measurement": "formation of 2′Me239a (possibly 2′OHF)", "setting": "[4]", "result": "highly active"}, {"measurement": "formation of 2′Me255a (m/z 255 product)", "setting": "[4]", "result": "very low levels"}, {"measurement": "formation of 2′Me239a (possibly 2′OHF)", "setting": "[5]", "result": "highly active"}, {"measurement": "formation of 2′Me255a (m/z 255 product)", "setting": "[5]", "result": "very low levels"}, {"measurement": "formation of 2′Me239a (possibly 2′OHF)", "setting": "[6]", "result": "highly active"}, {"measurement": "formation of 2′Me255a (m/z 255 product)", "setting": "[6]", "result": "very low levels"}]}, {"smiles": "COc1ccc(-c2cc(=O)c3ccccc3o2)cc1OC", "note": "[3′,4′-dimethoxyflavone, reference compound]", "values": [{"measurement": "prevention of decreases in cell viability caused by N-methyl-N′-nitro-N-nitrosoguanine", "setting": "[1]", "result": "effectively prevent decreases in cell viability"}]}]}
